# Screening results from PubChem BioAssay.
# A selection: hits, their analogues and other compounds. The true share with any hit is near 11%.
# D1 allo mod: D1 CRE-luciferase signal change, two-sided – cell-based, HEK293 D1, dopamine EC30, D1 allosteric modulator project, primary screen; B-score at 10 µM; 58,000 tested, 5.9% active; dopamine EC30 potentiation; actives deviate in either direction; D(1A) dopamine receptor (Homo sapiens), P21728;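 active = luminescence count or its row- and column-corrected plate score outside the 99.7% band of the plate's sample wells, on either side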
# M1 agonist: M1 muscarinic receptor agonists, primary screen, CHO-M1 cells, Fluo-4 calcium, agonist mode; Muscarinic acetylcholine receptor M1; AID 626, 2007; B-score at 10 µM; Fluo-4 calcium fluorescence; hits give high values; 64,000 tested, 3% active;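 active = fluorescence rise, raw or as B-score row- and column-corrected plate score, outside the 99.7% band of its plate's samples, either direction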
# SF1 activator: activators of human SF-1, primary screen, cell-based, CHO-K1, Gal4-SF-1 LBD, luciferase luminescence. CHO-K1 Gal4-SF-1 LBD luciferase reporter; % increase over DMSO SF-1-specific signal. activation, % at 10 µM. 65,000 tested, 1.9% active;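 active = activation above the mean activation of all tested compounds plus 3 SD, cut at about 50% in these data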
#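 Test system: transient Gal4-SF-1 LBD reporter, CHO-K1; Amount: 4,000 CHO-K1 cells per well; Doses: 10 µM only; Timing: compound exposure 20 h at 37 °C; Signal: luciferase light emission; Read-out basis: percent activation relative to DMSO median and mock-transfected background; Control set: DMSO negative control and −SF1 background wells; Replicates: one test per compound.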
# mHtt clearance: clearance of mutant huntingtin inclusions, primary screen, imaging, HeLa Exon1htt(103Q)mCFP, confocal imaging; aggregate imaging; zero = plate's median compound well; inhibition, % at 1.5 µM; 47,000 tested, 0.42% active;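 active = inhibition of aggregate fluorescence above about 70%, also judged a hit by eye on the cell image, limit read from the data, passing the limit was not always enough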;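 note: cells exposed to compound for three days before fixation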
# M1 antag: antagonists of rat M1 muscarinic receptor | B-score at 10 µM | 64,000 tested, 3.4% active | AID 628, 2007 | Muscarinic acetylcholine receptor M1 (Rattus norvegicus), P08482 | CHO-M1 cells, Fluo-4 calcium, ACh EC80 antagonist mode; hits give low values;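 active = calcium fluorescence response, raw or row-and-column corrected B-score, differing from the plate sample mean either way at a set confidence level, mostly lower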
# Target sequence (P08482 whole entry, looked up): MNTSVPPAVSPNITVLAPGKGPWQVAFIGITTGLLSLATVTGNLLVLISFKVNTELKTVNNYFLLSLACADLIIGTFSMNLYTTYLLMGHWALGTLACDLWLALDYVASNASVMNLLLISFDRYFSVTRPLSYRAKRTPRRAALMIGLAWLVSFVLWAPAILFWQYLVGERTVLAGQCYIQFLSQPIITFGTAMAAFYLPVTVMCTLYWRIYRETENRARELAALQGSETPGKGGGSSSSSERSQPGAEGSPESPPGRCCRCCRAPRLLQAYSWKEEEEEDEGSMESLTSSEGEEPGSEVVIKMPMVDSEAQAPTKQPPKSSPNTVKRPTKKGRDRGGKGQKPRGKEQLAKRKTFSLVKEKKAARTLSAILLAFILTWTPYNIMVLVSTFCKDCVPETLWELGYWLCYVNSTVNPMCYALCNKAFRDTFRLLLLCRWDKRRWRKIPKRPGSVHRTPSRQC
# RORA act: activators of orphan receptor RORA, primary screen, cell-based, luminescence. Nuclear receptor ROR-alpha (Homo sapiens), P35398. CHO-K1 Gal4-RORA LBD luciferase reporter; percent increase over mock-subtracted basal signal. activation, % at 10 µM. 65,000 tested, 1.5% active. AID 560, 2006;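 active = activation above the mean of all tested compounds plus 3 SD, cut at about 49% in these data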;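 note: 0% = DMSO-treated RORA cells and 100% = added signal equal to DMSO minus mock-transfected cells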
# D1 PAM confirm: D1 receptor positive allosteric modulators, retest, confirmation, cell-based, HEK293 D1, CRE-luciferase, duplicate; dopamine EC30 potentiation; hits give high values; luminescence at 10 µM; shares compounds with D1 allo mod; 2,200 tested, 88% active;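 active = luminescence in either of two replicates above the same-plate mean plus 3 SD of the low-dose dopamine control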
# D1 no dopamine: D1 receptor agonism without dopamine, confirmation, mechanism study for D1 allosteric modulator project, cell-based, HEK293 D1, CRE-luciferase, secondary assay 1; luminescence, no dopamine; hits give high values; luminescence at 10 µM; shares compounds with D1 allo mod; 1,900 tested, 0.8% active; in the data active = luminescence above about 3900
# Isoprot counter: counter-screen for D1 modulators: isoproterenol response in HEK293 cells; shares compounds with D1 allo mod; HEK293 D1 CRE-luciferase, isoproterenol EC30 counter-screen; calls only at 10 µM; 2,200 tested, 63% active;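 active = luminescence in either replicate above plate mean of wells with a partly effective reference agonist dose plus 3 SD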;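 note: isoproterenol raises cAMP through native beta-adrenoceptor Gs so signal bypasses D1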
# * hit, by the source's call; i = inactive; . = no result given; + = active, no number.
SMILES,D1 allo mod,M1 agonist,SF1 activator,mHtt clearance,M1 antag,RORA act,D1 PAM confirm,D1 no dopamine,Isoprot counter
CSc1ncccc1C(=O)OCn1nnc2ccccc2c1=O,3.3*,-0.37,4,.,0.6,-4,9044*,1656,+
CCOC(=O)c1[nH]c2cc(OC)c(OC)cc2c1NC(=O)CN(C)C1CCCCC1,4.3*,0.7,-12,0,0.33,4,10140*,1444,+
CCCC(=O)N=C1SC2CS(=O)(=O)CC2N1c1ccc(CC)cc1 (stereo unspecified),-0.75,0.17,16,.,0.0046,-1,.,.,.
Cc1[nH]nc2c1C(c1ccc3c(c1)OCO3)C(C#N)=C(N)O2 (stereo unspecified),.,.,-12,.,.,22,.,.,.
O=c1cc(CN2CCC3(CC2)OCCO3)c2c(ccc3ccccc32)o1,5.4*,-0.08,2,.,-0.021,-5,13160*,1728,+
Cc1ccc(-c2cc(C(F)F)nc(NCC3CCCO3)n2)cc1 (stereo unspecified),3.3*,-0.11,22,.,0.62,2,14888*,.,+
COc1ccc(-c2cnn(-c3ccccc3)c2N)cc1OC,0.035,0.21,-5,.,-0.046,-8,.,.,.
CCOc1ccc(-c2[nH]nc3c2C(c2ccc4c(c2)OCO4)C(C#N)=C(N)O3)cc1OC (stereo unspecified),2.4*,-0.41,29,.,0.023,-20,10328*,10840*,+
CCCCNC(=O)OC1CCS(=O)(=O)C1 (stereo unspecified),-0.047,-1.8,-17,58,-0.057,-3,.,.,.
O=C(C1CCC(CNc2c(N3CCCCC3)c(=O)c2=O)CC1)N1CCN(c2ccccn2)CC1 (stereo unspecified),.,0.061,9,.,-0.12,-36,.,.,.
COCCn1c(C)cc(C(=O)COC(=O)c2ccc(NC(=O)CC#N)cc2)c1C,.,.,.,-155,.,.,.,.,.
COc1ccc(-c2nc(CSCC(=O)N3CCN(c4cccc(C)c4)C(C)C3)c(C)o2)cc1OC (stereo unspecified),12*,0.14,8,.,0.0007,-4,12288*,.,+
COc1cccc(C(=O)Cn2c(N3CCCCC3)nc3c2c(=O)n(C)c(=O)n3C)c1,-0.29,0.37,2,.,-0.56,21,.,.,.
Cc1noc(C)c1CSc1nc2ccccc2s1,0.096,0.6,19,.,0.28,4,.,.,.
Cc1cc2nc(-c3ccco3)cc(C(F)(F)F)n2n1,32*,0.13,-3,-302,-0.28,9,22332*,.,+
O=S(=O)(c1ccccc1)N1C2CCC1CC(O)(c1cccnc1)C2 (stereo unspecified),0.055,-0.039,5,-20,-0.75,-17,.,.,.
C=CCNS(=O)(=O)c1nc(C)c(Cl)c(C)c1C#N,0.74,.,8,.,.,-7,.,.,.
Cc1noc(C)c1COC(=O)c1ccccc1Oc1ccccc1,6.1*,0.96,-2,70,-0.055,7,8776*,1556,+
CC(=O)c1c(C)[nH]c(C(=O)OCn2nnc3ccccc3c2=O)c1C,2.4*,-0.14,3,-10,0.12,-15,5372,.,i
O=C(NC1(C(F)(F)F)NC(=O)N(C2CCCC2)C1=O)C1CC1 (stereo unspecified),0.26,.,-14,-26,.,-24,.,.,.
COc1ccccc1-c1c(C)nn2c(N3CCN(c4ccccc4OC)CC3)cc(C)nc12,-0.068,-0.062,25,.,-0.22,2,.,.,.
CCOC(=O)Cc1nnc(NC(=O)c2cccc(OCC)c2)s1,0.59,-0.3,-5,22,-0.66,-11,.,.,.
Cc1ccc(-c2nnc(CSc3nc(C)nc4sc(C)c(C)c34)o2)cc1,-0.6,0.28,3,.,0.19,-20,.,.,.
N#CC1=C(N)N(c2ccccc2)C(c2ccco2)C1(C#N)C#N (stereo unspecified),7.7*,-0.74,0,.,0.011,18,5392,1576,i
Cc1cc2c(c(N)n1)c(=O)oc1ccccc12,22*,-0.33,6,.,-0.33,-2,19088*,.,+
SMILES,D1 allo mod,M1 agonist,SF1 activator,mHtt clearance,M1 antag,RORA act,D1 PAM confirm,D1 no dopamine,Isoprot counter
CC(C)Nc1nc(NC(C)C)nc(Oc2ccc(/C=N/O)cc2)n1,5.3*,-0.0024,-4,-34,-0.39,-5,6456*,.,i
C=CCn1c(SCCCC)nc(O)cc1=O,3.6*,-0.081,5,-18,-0.046,5,6816,1616,i
CC1(C)CC(=O)c2sc(NC(=O)c3ccc4ncsc4c3)nc2C1,.,.,.,-379,.,.,.,.,.
CCCCCn1c(N2CCC(C(N)=O)CC2)nc2c1c(=O)[nH]c(=O)n2C,0.77,0.44,-7,7,0.24,2,.,.,.
Cc1noc(C)c1CSc1nnc(-c2ccccc2)n1Cc1ccco1,4.7*,-0.56,-4,.,-0.45,-19,5096,1396,i
CN(C)/C=N/c1sc2c(c1C#N)CCC2,-0.23,-0.53,0,11,0.19,7,.,.,.
O=C(Nc1nc(-c2ccccn2)cs1)C1CC1,-0.49,-0.039,14,53,0.23,37,.,.,.
c1ccn(-c2ncnc3sc4c(c23)CCCC4)c1,7.6*,0.76,14,15,0.27,-4,13568*,.,+
O=C(O)c1[nH]c2ccc(Cl)cc2c1CC(=O)N1CCN(c2ccccc2)CC1,3.1*,0.013,5,-15,0.45,-4,5332,1412,i
COc1ccc(C2CNC(=O)C2)cc1OC1CCCC1 (stereo unspecified),45*,-0.41,-3,.,-0.24,-19,20880*,.,+
COc1ccc(C2C(C#N)=C(N)Oc3n[nH]c(-c4ccccn4)c32)c(OC)c1OC (stereo unspecified),11*,-0.76,7,-49,0.53,9,17692*,1644,+
CCOc1ccc(-n2cnnn2)cc1S(=O)(=O)N1CCCCC1,-0.43,0.67,6,i,0.16,12,.,.,.
COc1ccc(NC(=O)c2ccccc2NC(=O)C2CCCO2)cc1 (stereo unspecified),0.17,0.49,27,66,0.97,3,.,.,.
Cc1nc(SCCO)c2oc3ccccc3c2n1,7.3*,0.41,17,14,0.47,14,10060*,.,+
Cc1oc(-c2ccccc2F)nc1CN1CCC(C(=O)NC2CCCCCCC2)CC1,-0.86,-0.38,-12,14,-1.1,-17,.,.,.
